Experimental data: PubChem BioAssay AID504360 (Broad Institute, 2011)
The source made the active and inactive calls.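 How the source made its calls: active means fitted curve rises past 10% of the positive control signal at or below the top valid tested dose; inconclusive means flat fit between 30 and 70%, or an unreliable fit; inactive means the rest, including signal that falls instead.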

System: not listed separately
Assay: caspase-3/7 activation in A1-2A-tBid MEFs, dose response, orthogonal assay for A1 inhibitor project, cell-based, MEF A1-2A-tBid, luminescence, dry powder, set 3 (AID 504360)
Conditions: MEF A1-2A-tBid cells, caspase-3/7 luminescence, 3 h; at 35 µM (top of the series)
Procedure, shortened: (§1)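 Material: Mouse embryonic fibroblasts co-expressing A1 and tBid (A1-2A-tBid), primed | Buffer or medium: RPMI-1640, 10% FBS | Incubation: 3 h compound at 37 °C, 1 h reagent at room temperature | Signal: Luminescence from Caspase-Glo 3/7 DEVD-luciferin substrate, 1:1 in 50 mM HEPES | Evaluation: Caspase-3/7 activity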

SMILES	caspase activation
COc1c([N+](=O)[O-])c(=O)n(C)c2ccccc12	1.76% (inactive)
O=C(COc1ccc(Cl)cc1Cl)NNc1nc(N2CCOCC2)nc(N2CCOCC2)n1	-1.25% (inactive)
COc1nc2ccccc2c(Sc2ccc(C)cc2)c1[N+](=O)[O-]	1.61% (inactive)
COc1nc2ccccc2c(Cl)c1[N+](=O)[O-]	1.9% (inactive)
CCn1c(=O)c([N+](=O)[O-])c(Sc2ccc(C)cc2)c2ccccc21	1.72% (inactive)
COCCn1c(=O)c(Sc2ccc(C)cc2)c(Sc2ccc(C)cc2)c2ccccc21	1.26% (inactive)
Cc1ccc(Sc2c([N+](=O)[O-])c(=O)n(Cc3ccccc3)c3ccccc23)cc1	3.46% (inactive)
Cn1c(=O)c(Sc2ccccn2)c(Sc2ccccn2)c2ccccc21	3.1% (inactive)
CCn1c(=O)c(Sc2ccc(C)cc2)c(Sc2ccc(C)cc2)c2ccccc21	5.31% (inactive)
Cc1ccc(Sc2c(Sc3ccc(C)cc3)c3ccccc3n(C)c2=O)cc1	0.911% (inactive)
Cc1ccc(Sc2c(Sc3ccc(C)cc3)c3ccccc3n(Cc3ccccc3)c2=O)cc1	1.55% (inactive)
COc1ccc(CCNc2nc(N3CCCC3)nc(N3CCCC3)n2)cc1OC	3.4% (inactive)
COc1ccc(CCNc2nc(N3CCOCC3)nc(N3CCOCC3)n2)cc1OC	1.3% (inactive)
COc1ccc(N2CCN(c3nc(NCCc4ccc(OC)c(OC)c4)nc(N4CCOCC4)n3)CC2)cc1	-0.079% (inactive)
O=c1[nH]c2ccccc2c(O)c1[N+](=O)[O-]	2.36% (inactive)
C/C(=N\Nc1nc(N2CCCCC2)nc(N2CCCCC2)n1)c1ccc(F)cc1	-0.355% (inactive)
Cc1ccc(Sc2c([N+](=O)[O-])c(=O)n(C)c3ccccc23)cc1	10.3% (inactive)

System: MEF A1-2A-tBid cells, caspase-3/7 luminescence, 3 h
Assay: as above
Conditions: not given
Procedure, shortened: as §1

SMILES	AC10
COCCn1c(=O)c([N+](=O)[O-])c(Cl)c2ccccc21	1.47 µM
Cc1ccc(S(=O)(=O)c2c([N+](=O)[O-])c(=O)n(C)c3ccccc23)cc1	3.19 µM
Cn1c(=O)c([N+](=O)[O-])c(S(C)(=O)=O)c2ccccc21	3.28 µM
COCCn1c(=O)c([N+](=O)[O-])c(Sc2ccc(C)cc2)c2ccccc21	16.7 µM
O=c1[nH]c2ccccc2c(Cl)c1[N+](=O)[O-]	2.54 µM
O=c1c([N+](=O)[O-])c(Cl)c2ccccc2n1Cc1ccccc1	12.4 µM
Cn1c(=O)c([N+](=O)[O-])c(Sc2ccccn2)c2ccccc21	2.95 µM
CCn1c(=O)c([N+](=O)[O-])c(Cl)c2ccccc21	1.95 µM
CC1(C)CCC(c2ccc(Cl)cc2)=C(CN2CCN(c3ccc(C(=O)NS(=O)(=O)c4ccc(N[C@H](CCN5CCOCC5)CSc5ccccc5)c(S(=O)(=O)C(F)(F)F)c4)cc3)CC2)C1	0.579 µM
Cn1c(=O)c([N+](=O)[O-])c(Cl)c2ccccc21	1.88 µM
